From ChEMBL document CHEMBL5038678, “Stereochemical Effects on the Antimicrobial Properties of Tetrasubstituted 2,5-Diketopiperazines” (ACS Med Chem Lett, 2022)
Values after ≈ are worked out from the molar mass of the structure shown. Where a SMILES comes first, the peptide text is derived from it. Bridges are numbered along the chain shown (N, C = ends). [ ]: non-standard residue; d: D form. The star is where a group is joined. X1 = CC[C@H](C)CCCCC(=O)*; Dab = NCC[C@H](N)C(=O)O

Experiments:
[1] = tested on: Enterococcus faecalis; assay: Antibacterial activity against Enterococcus faecalis ATCC 29212 assessed as reduction in bacterial growth after 18 hrs by CLSI based broth microdilution assay; format: functional
Summary of the method: (§1)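 CLSI broth microdilution for MIC (with MBC) in polypropylene microtiter plates, inoculum ~5 × 10^5 CFU/mL. Run independently on three occasions. The reported MIC is the lowest concentration on which all three biological replicates agreed.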

[2] = tested on: Aspergillus fumigatus; assay: Antifungal activity against Aspergillus fumigatus SVB-F136 assessed as fungal growth inhibition after 48 hrs by CLSI protocol based microbroth dilution method; format: functional
Summary of the method: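 Filamentous fungus tested by CLSI broth microdilution with final inoculum 0.4 × 10^4 to 5 × 10^4 CFU/mL. Three independent biological replicates; MIC is the lowest concentration at which all three agreed.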

[3] = Cytotoxicity against NHDF cells assessed as reduction in cell viability measured after 24 hrs by MTT assay; format: toxicity, cell-based; details: human, read-out: LD50
Summary of the method: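 Adherent normal human dermal fibroblasts were read by MTT against a DMSO vehicle control. Viability is expressed as percent of untreated controls. At least three independent biological replicates were run, with each concentration in technical duplicate.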

[4] = tested on: Staphylococcus aureus; assay: Antibacterial activity against Staphylococcus aureus ATCC 25923 assessed as reduction in bacterial growth after 18 hrs by CLSI based broth microdilution assay; format: functional; summary of the method: as §1
[5] = tested on: Staphylococcus aureus; assay: Antibacterial activity against methicillin-resistant Staphylococcus aureus USA 300 assessed as reduction in bacterial growth after 18 hrs by CLSI based broth microdilution assay; format: functional; summary of the method: as §1
[6] = tested on: Streptococcus pneumoniae; assay: Antibacterial activity against Streptococcus pneumoniae ATCC 49619 assessed as reduction in bacterial growth after 18 hrs by CLSI based broth microdilution assay; format: functional
[7] = tested on: Streptococcus pyogenes; assay: Antibacterial activity against macrolide- and tetracycline-resistant Streptococcus pyogenes HKU16 assessed as reduction in bacterial growth after 18 hrs by CLSI based broth microdilution assay; format: functional; summary of the method: as §1
[8] = tested on: Escherichia coli; assay: Antibacterial activity against Escherichia coli ATCC 25922 assessed as reduction in bacterial growth after 18 hrs by CLSI based broth microdilution assay; format: functional; summary of the method: as §1
[9] = tested on: Escherichia coli; assay: Antibacterial activity against multi-drug resistant Escherichia coli MS8345 assessed as reduction in bacterial growth after 18 hrs by CLSI based broth microdilution assay; format: functional; summary of the method: as §1
[10] = tested on: Klebsiella pneumoniae; assay: Antibacterial activity against Klebsiella pneumoniae MS6671 assessed as reduction in bacterial growth after 18 hrs by CLSI based broth microdilution assay; format: functional
[11] = tested on: Acinetobacter baumannii; assay: Antibacterial activity against Acinetobacter baumannii ATCC 19606 assessed as reduction in bacterial growth after 18 hrs by CLSI based broth microdilution assay; format: functional
[12] = tested on: Acinetobacter baumannii; assay: Antibacterial activity against multi-drug resistant Acinetobacter baumannii AB5075 assessed as reduction in bacterial growth after 18 hrs by CLSI based broth microdilution assay; format: functional; summary of the method: as §1
[13] = tested on: Pseudomonas aeruginosa; assay: Antibacterial activity against Pseudomonas aeruginosa SVB-B9 assessed as reduction in bacterial growth after 18 hrs by CLSI based broth microdilution assay; format: functional
[14] = tested on: Candida albicans; assay: Antifungal activity against Candida albicans SC5314 assessed as reduction in fungal growth incubated for 48 hrs by CLSI based broth microdilution assay; format: functional
Summary of the method: (§2)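 Yeast susceptibility by CLSI broth microdilution (M27), final inoculum 0.5 × 10^3 to 2.5 × 10^3 CFU/mL. Run independently on three occasions; MIC reported as the lowest concentration giving agreement across all three biological replicates.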

[15] = tested on: Cyberlindnera jadinii; assay: Antifungal activity against Candida utilis SVB-Y1 assessed as reduction in fungal growth after 48 hrs by CLSI based broth microdilution assay; format: functional; details: Williopsis jadinii; summary of the method: as §2
[16] = tested on: Enterococcus faecium; assay: Antibacterial activity against vancomycin-resistant Enterococcus faecium RBWH1 assessed as reduction in bacterial growth after 18 hrs by CLSI based broth microdilution assay; details: RBWH1, 18 h

N=C(N)NCCC[C@@H]1C(=O)N(Cc2ccc(-c3ccccc3)cc2)[C@@H](CCCNC(=N)N)C(=O)N1Cc1ccc(-c2ccccc2)cc1
MIC [1]: 16 µM (≈ 10.3 µg/mL) | MIC [2]: 64 µM (≈ 41.3 µg/mL) | CC50 at 24 h [3]: 175 µM | MIC [4]: 4 µM (≈ 2.58 µg/mL) | MIC [5]: 4 µM (≈ 2.58 µg/mL) | MIC [6]: 16 µM (≈ 10.3 µg/mL) | MIC [7]: 16 µM (≈ 10.3 µg/mL) | MIC [8]: 64 µM (≈ 41.3 µg/mL) | MIC [9]: > 64 µM | MIC [10]: > 64 µM | MIC [11]: > 64 µM | MIC [12]: > 64 µM | MIC [13]: 64 µM (≈ 41.3 µg/mL) | MIC [14]: 8 µM (≈ 5.16 µg/mL) | MIC [15]: 2 µM (≈ 1.29 µg/mL) | MIC [16]: 8 µM (≈ 5.16 µg/mL)

N=C(N)NCCC[C@H]1C(=O)N(Cc2ccc(-c3ccccc3)cc2)[C@@H](CCCNC(=N)N)C(=O)N1Cc1ccc(-c2ccccc2)cc1
MIC [1]: 2 µM (≈ 1.29 µg/mL) | MIC [2]: 8 µM (≈ 5.16 µg/mL) | CC50 at 24 h [3]: 63 µM | MIC [4]: 4 µM (≈ 2.58 µg/mL) | MIC [5]: 4 µM (≈ 2.58 µg/mL) | MIC [6]: 8 µM (≈ 5.16 µg/mL) | MIC [7]: 8 µM (≈ 5.16 µg/mL) | MIC [8]: 8 µM (≈ 5.16 µg/mL) | MIC [9]: 8 µM (≈ 5.16 µg/mL) | MIC [10]: 32 µM (≈ 20.6 µg/mL) | MIC [11]: 64 µM (≈ 41.3 µg/mL) | MIC [12]: 16 µM (≈ 10.3 µg/mL) | MIC [13]: 8 µM (≈ 5.16 µg/mL) | MIC [14]: 4 µM (≈ 2.58 µg/mL) | MIC [15]: 4 µM (≈ 2.58 µg/mL) | MIC [16]: 8 µM (≈ 5.16 µg/mL)

N=C(N)NCCC[C@H]1C(=O)N(Cc2ccccc2)[C@@H](CCCNC(=N)N)C(=O)N1Cc1ccccc1
MIC [1]: > 64 µM | MIC [2]: > 64 µM | CC50 at 24 h [3]: > 512 µM | MIC [4]: > 64 µM | MIC [5]: > 64 µM | MIC [6]: > 64 µM | MIC [7]: 64 µM (≈ 31.5 µg/mL) | MIC [8]: > 64 µM | MIC [9]: > 64 µM | MIC [10]: > 64 µM | MIC [11]: > 64 µM | MIC [12]: > 64 µM | MIC [13]: > 64 µM | MIC [14]: > 64 µM | MIC [15]: > 64 µM | MIC [16]: > 64 µM

N=C(N)NCCC[C@@H]1C(=O)N(Cc2ccc(-c3ccccc3)cc2)[C@H](CCCNC(=N)N)C(=O)N1Cc1ccc(-c2ccccc2)cc1
MIC [1]: 4 µM (≈ 2.58 µg/mL) | MIC [2]: 8 µM (≈ 5.16 µg/mL) | CC50 at 24 h [3]: 99 µM | MIC [4]: 4 µM (≈ 2.58 µg/mL) | MIC [5]: 4 µM (≈ 2.58 µg/mL) | MIC [6]: 8 µM (≈ 5.16 µg/mL) | MIC [7]: 8 µM (≈ 5.16 µg/mL) | MIC [8]: 8 µM (≈ 5.16 µg/mL) | MIC [9]: 16 µM (≈ 10.3 µg/mL) | MIC [10]: 64 µM (≈ 41.3 µg/mL) | MIC [11]: 64 µM (≈ 41.3 µg/mL) | MIC [12]: 32 µM (≈ 20.6 µg/mL) | MIC [13]: 8 µM (≈ 5.16 µg/mL) | MIC [14]: 2 µM (≈ 1.29 µg/mL) | MIC [15]: 4 µM (≈ 2.58 µg/mL) | MIC [16]: 4 µM (≈ 2.58 µg/mL)

NCCC[C@H]1C(=O)N(Cc2ccc(-c3ccccc3)cc2)[C@@H](CCCN)C(=O)N1Cc1ccc(-c2ccccc2)cc1
MIC [1]: 8 µM (≈ 4.49 µg/mL) | MIC [2]: 32 µM (≈ 17.9 µg/mL) | CC50 at 24 h [3]: 30 µM | MIC [4]: 4 µM (≈ 2.24 µg/mL) | MIC [5]: 4 µM (≈ 2.24 µg/mL) | MIC [6]: 8 µM (≈ 4.49 µg/mL) | MIC [7]: 8 µM (≈ 4.49 µg/mL) | MIC [8]: 16 µM (≈ 8.97 µg/mL) | MIC [9]: 16 µM (≈ 8.97 µg/mL) | MIC [10]: 8 µM (≈ 4.49 µg/mL) | MIC [11]: 64 µM (≈ 35.9 µg/mL) | MIC [12]: 32 µM (≈ 17.9 µg/mL) | MIC [14]: 64 µM (≈ 35.9 µg/mL) | MIC [15]: 32 µM (≈ 17.9 µg/mL) | MIC [16]: 8 µM (≈ 4.49 µg/mL)

CC[C@H](C)CCCCC(=O)N[C@@H](CCN)C(=O)N[C@H](C(=O)N[C@@H](CCN)C(=O)N[C@H]1CCNC(=O)[C@H]([C@@H](C)O)NC(=O)[C@H](CCN)NC(=O)[C@H](CCN)NC(=O)[C@H](CC(C)C)NC(=O)[C@@H](Cc2ccccc2)NC(=O)[C@H](CCN)NC1=O)[C@@H](C)O (X1-[Dab]T[Dab][Dab][Dab][dF]L[Dab][Dab]T; lactam 4-C)
MIC [1]: 8 µM (≈ 9.63 µg/mL) | CC50 at 24 h [3]: > 512 µM | MIC [4]: 64 µM (≈ 77 µg/mL) | MIC [5]: 32 µM (≈ 38.5 µg/mL) | MIC [6]: 8 µM (≈ 9.63 µg/mL) | MIC [7]: 32 µM (≈ 38.5 µg/mL) | MIC [8]: 0.25 µM (≈ 0.301 µg/mL) | MIC [9]: 4 µM (≈ 4.81 µg/mL) | MIC [10]: 16 µM (≈ 19.3 µg/mL) | MIC [11]: 1 µM (≈ 1.2 µg/mL) | MIC [12]: 0.25 µM (≈ 0.301 µg/mL) | MIC [16]: > 64 µM

CC1(C)S[C@@H]2[C@H](NC(=O)[C@H](N)c3ccc(O)cc3)C(=O)N2[C@H]1C(=O)O [AMOXICILLIN]
MIC [1]: 8 µM (≈ 2.92 µg/mL) | CC50 at 24 h [3]: > 512 µM | MIC [4]: 1 µM (≈ 0.365 µg/mL) | MIC [5]: > 64 µM | MIC [6]: 0.5 µM (≈ 0.183 µg/mL) | MIC [7]: 0.25 µM (≈ 0.0914 µg/mL) | MIC [8]: 16 µM (≈ 5.85 µg/mL) | MIC [13]: > 64 µM | MIC [16]: 64 µM (≈ 23.4 µg/mL)

C[C@@H]1[C@H](O)[C@@H](C)/C=C/C=C/C=C/C=C/C=C/C=C/C=C/[C@H](O[C@@H]2O[C@H](C)[C@@H](O)[C@H](N)[C@@H]2O)C[C@@H]2O[C@](O)(C[C@@H](O)C[C@@H](O)[C@H](O)CC[C@@H](O)C[C@@H](O)CC(=O)O[C@H]1C)C[C@H](O)[C@H]2C(=O)O [AMPHOTERICIN B]
MIC [2]: 4 µM (≈ 3.7 µg/mL) | MIC [14]: 1 µM (≈ 0.924 µg/mL) | MIC [15]: 2 µM (≈ 1.85 µg/mL)
